According to ChEMBL document CHEMBL3784969, “Pharmacokinetics of flutamide in patients with renal insufficiency” (Br J Clin Pharmacol, 1999):

Experiments:
Homo sapiens [1] = experiment: AUC (0 to 96 hrs) in patient (4 patients) with renal insufficiency at 250 mg, po assessed as hydroxy flutamide administered as single dose by gas chromatography; format: ADME, organism-based; design: dose 250 mg, time < 96 hr, route oral; conditions: in vivo
Homo sapiens [2] = experiment: Terminal half life in patient (7 patients) with renal insufficiency assessed as hydroxy flutamide at 250 mg, po administered as single dose by gas chromatography; format: ADME, organism-based; conditions: in vivo
Procedure, shortened: (§1)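 Males grouped by 24 h CLcr normalised to body surface area (>80, 50–80, 30–49, 5–29 ml min−1 1.73 m−2), fasted 10 h pre-dose and 4 h post-dose, given a single oral 250 mg flutamide dose. Plasma sampled 0–96 h; urine collected in blocks to 96 h. Flutamide and hydroxyflutamide measured by GC with electron-capture detection. Renal CL = Ae(0,96 h)/AUC(0,96 h); t1/2 = 0.693/λz.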

Homo sapiens [3] = experiment: Tmax in patient (4 patients) with renal insufficiency assessed as hydroxy flutamide at 250 mg, po administered as single dose by gas chromatography; format: ADME, organism-based; conditions: in vivo; procedure, shortened: as §1
Homo sapiens [4] = experiment: Final time point in terminal phase in patient (3 patients) with renal insufficiency at 250 mg, po administered as single dose by gas chromatography; format: ADME, organism-based; conditions: in vivo; procedure, shortened: as §1
Homo sapiens [5] = experiment: AUC (0 to 96 hrs) in patient (3 patients) with renal insufficiency at 250 mg, po assessed as hydroxy flutamide administered as single dose by gas chromatography; format: ADME, organism-based; design: dose 250 mg, time < 96 hr, route oral; conditions: in vivo
Homo sapiens [6] = experiment: AUC (0 to 24 hrs) in patient (7 patients) with renal insufficiency assessed as hydroxy flutamide at 250 mg, po administered as single dose by gas chromatography; format: ADME, organism-based; design: dose 250 mg, time < 24 hr, route oral; conditions: in vivo
[7] = AUC (0 to 96 hrs) in patient (4 patients) with renal insufficiency at 250 mg, po administered as single dose by gas chromatography; format: ADME, organism-based; design: time < 96 hr, dose 250 mg, route oral; conditions: human, in vivo
Homo sapiens [8] = experiment: Final time point in terminal phase in patient (4 patients) with renal insufficiency at 250 mg, po administered as single dose by gas chromatography; format: ADME, organism-based; conditions: in vivo; procedure, shortened: as §1
Homo sapiens [9] = experiment: Tmax in patient (7 patients) with renal insufficiency assessed as hydroxy flutamide at 250 mg, po administered as single dose by gas chromatography; format: ADME, organism-based; conditions: in vivo; procedure, shortened: as §1
[10] = AUC (0 to 24 hrs) in patient (3 patients) with renal insufficiency at 250 mg, po administered as single dose by gas chromatography; format: ADME, organism-based; design: time < 24 hr, dose 250 mg, route oral; conditions: human, in vivo
Homo sapiens [11] = experiment: AUC (0 to 96 hrs) in patient (6 patients) with renal insufficiency at 250 mg, po assessed as hydroxy flutamide administered as single dose by gas chromatography; format: ADME, organism-based; design: dose 250 mg, time < 96 hr, route oral; conditions: in vivo
Homo sapiens [12] = experiment: AUC (0 to infinity) in patient (7 patients) with renal insufficiency at 250 mg, po assessed as hydroxy flutamide administered as single dose by gas chromatography; format: ADME, organism-based; design: dose 250 mg, route oral, time infinity; conditions: in vivo
Homo sapiens [13] = experiment: Cmax in patient (6 patients) with renal insufficiency assessed as hydroxy flutamide at 250 mg, po administered as single dose by gas chromatography; format: ADME, organism-based; design: dose 250 mg, route oral; conditions: in vivo
Homo sapiens [14] = experiment: AUClast in patient (6 patients) with renal insufficiency assessed as hydroxy flutamide at 250 mg, po administered as single dose 4 hrs prior to hemodialysis treatment measured at starting time of dialysis and post dialysis treatment by gas chromatography; format: ADME, organism-based; design: dose 250 mg, time 0 - last, route oral; conditions: in vivo
Homo sapiens [15] = experiment: AUClast in patient (6 patients) with renal insufficiency at 250 mg, po assessed as hydroxy flutamide administered as single dose by gas chromatography; format: ADME, organism-based; design: dose 250 mg, time 0 - last, route oral; conditions: in vivo
Homo sapiens [16] = experiment: AUC (0 to 96 hrs) in patient (7 patients) with renal insufficiency at 250 mg, po assessed as hydroxy flutamide administered as single dose by gas chromatography; format: ADME, organism-based; design: time < 96 hr, dose 250 mg, route oral; conditions: in vivo
Homo sapiens [17] = experiment: Tmax in patient (6 patients) with renal insufficiency assessed as hydroxy flutamide at 250 mg, po administered as single dose by gas chromatography; format: ADME, organism-based; conditions: in vivo; procedure, shortened: as §1
Homo sapiens [18] = experiment: AUC (0 to infinity) in patient (4 patients) with renal insufficiency at 250 mg, po assessed as hydroxy flutamide administered as single dose by gas chromatography; format: ADME, organism-based; design: dose 250 mg, time infinity, route oral; conditions: in vivo
Homo sapiens [19] = experiment: AUClast in patient (3 patients) with renal insufficiency at 250 mg, po assessed as hydroxy flutamide administered as single dose by gas chromatography; format: ADME, organism-based; design: dose 250 mg, time 0 - last, route oral; conditions: in vivo
Homo sapiens [20] = experiment: Toxicity in patient with renal insufficiency assessed as level of lactic dehydrogenase at 250 mg, po administered as single dose (reference value: 85 to 220 IU/l); format: organism-based; conditions: in vivo
Procedure, shortened: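 Male subjects were grouped by creatinine clearance: normal renal function, graded impairment, or chronic haemodialysis. Each received a single oral dose as two 125 mg capsules while fasted. Serum lactic dehydrogenase was measured pre-dose and at follow-up and read against the 85–220 IU l−1 normal range.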

[21] = Tmax in patient (4 patients) with renal insufficiency at 250 mg, po administered as single dose by gas chromatography; format: ADME, organism-based; conditions: human, in vivo; procedure, shortened: as §1
[22] = Renal clearance in patient (4 patients) with renal insufficiency at 250 mg, po administered as single dose by gas chromatography; format: ADME, organism-based, Kidney; conditions: human, in vivo; procedure, shortened: as §1
[23] = AUC (0 to 96 hrs) in patient (6 patients) with renal insufficiency at 250 mg, po administered as single dose by gas chromatography; format: ADME, organism-based; design: dose 250 mg, time < 96 hr, route oral; conditions: human, in vivo
Homo sapiens [24] = experiment: AUC (0 to infinity) in patient (6 patients) with renal insufficiency at 250 mg, po assessed as hydroxy flutamide administered as single dose by gas chromatography; format: ADME, organism-based; design: dose 250 mg, route oral, time infinity; conditions: in vivo
[25] = Drug excretion in dialysate of patient with renal insufficiency at 250 mg, po administered first dose followed by 14 days wash out period and administered second dose 4 hrs prior to hemodialysis measured during hemodialysis treatment by gas chromatography; format: ADME, organism-based; conditions: human, in vivo
Procedure, shortened: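 Group V haemodialysis males (CLcr <5 ml min−1 1.73 m−2). Single oral 250 mg flutamide (two 125 mg capsules) right after HD; after 14-day washout, same dose 4 h before HD lasting 2–4 h. Venous samples to 48 h, arterial/venous during HD, dialysate in hourly blocks. GC with 63Ni electron-capture detection. CL(HD) = dialysate Ae(HD)/arterial AUC(HD); renal CL = Ae(0,48)/AUC(0,48 h).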

Homo sapiens [26] = experiment: Cmax in patient (6 patients) with renal insufficiency assessed as hydroxy flutamide at 250 mg, po administered as single dose 4 hrs prior to hemodialysis treatment measured at starting time of dialysis and post dialysis treatment by gas chromatography; format: ADME, organism-based; design: dose 250 mg, route oral; conditions: in vivo
Homo sapiens [27] = experiment: Final time point in terminal phase in patient (4 patients) with renal insufficiency assessed as hydroxy flutamide at 250 mg, po administered as single dose by gas chromatography; format: ADME, organism-based; conditions: in vivo; procedure, shortened: as §1
Homo sapiens [28] = experiment: AUC (0 to 24 hrs) in patient (4 patients) with renal insufficiency assessed as hydroxy flutamide at 250 mg, po administered as single dose by gas chromatography; format: ADME, organism-based; design: dose 250 mg, time < 24 hr, route oral; conditions: in vivo
Homo sapiens [29] = experiment: Cmax in patient (4 patients) with renal insufficiency assessed as hydroxy flutamide at 250 mg, po administered as single dose by gas chromatography; format: ADME, organism-based; design: dose 250 mg, route oral; conditions: in vivo
Homo sapiens [30] = experiment: Cmax in patient (3 patients) with renal insufficiency assessed as hydroxy flutamide at 250 mg, po administered as single dose by gas chromatography; format: ADME, organism-based; design: dose 250 mg, route oral; conditions: in vivo
[31] = Drug excretion in urine of patient (4 patients) with renal insufficiency assessed as hydroxy flutamide at 250 mg, po administered as single dose by gas chromatography; format: ADME, organism-based; conditions: human, in vivo; procedure, shortened: as §1
Homo sapiens [32] = experiment: Tmax in patient (3 patients) with renal insufficiency assessed as hydroxy flutamide at 250 mg, po administered as single dose by gas chromatography; format: ADME, organism-based; conditions: in vivo; procedure, shortened: as §1
Homo sapiens [33] = experiment: AUClast in patient (7 patients) with renal insufficiency at 250 mg, po assessed as hydroxy flutamide administered as single dose by gas chromatography; format: ADME, organism-based; design: dose 250 mg, time 0 - last, route oral; conditions: in vivo

For `CC(C)C(=O)Nc1ccc([N+](=O)[O-])c(C(F)(F)F)c1` [FLUTAMIDE], the AUC (Homo sapiens [1]) was 6499 ng·h/mL, the “beta t1/2” value (Homo sapiens [2]) was 7.1 h and the Tmax (Homo sapiens [3]) was 3 h. For the same compound, the Time (Homo sapiens [4]) was 6 h, the AUC (Homo sapiens [5]) was 6907 ng·h/mL and the AUC (Homo sapiens [6]) was 4663 ng·h/mL. It also gave an AUC(0-t) at 96 h [7] of 107 ng·h/mL, a Time (Homo sapiens [8]) of 5 h and a Tmax (Homo sapiens [9]) of 2.3 h. The AUC(0-t) at 24 h [10] was 98 ng·h/mL, the AUC (Homo sapiens [11]) was 5527 ng·h/mL and the AUC (Homo sapiens [12]) was 4993 ng·h/mL. For the same compound, the Cmax (Homo sapiens [13]) was 1070 ng/mL, the AUClast (Homo sapiens [14]) was 5862 ng·h/mL and the AUClast (Homo sapiens [15]) was 5476 ng·h/mL. It also gave an AUC (Homo sapiens [16]) of 4993 ng·h/mL, a Tmax (Homo sapiens [17]) of 1.9 h and an AUC (Homo sapiens [18]) of 6499 ng·h/mL. The AUClast (Homo sapiens [19]) was 6843 ng·h/mL, the Activity (Homo sapiens [20]) was 144 IU/L and the Tmax [21] was 1 h. The CL renal [22] was 4 mL/min, the AUC(0-t) at 96 h [23] was 96.4 ng·h/mL and the AUC (Homo sapiens [24]) was 5527 ng·h/mL. It also gave a Drug excretion [25] of 1158 µg, a Cmax (Homo sapiens [26]) of 869 ng/mL and a Time (Homo sapiens [27]) of 56 h. The AUC (Homo sapiens [28]) was 5821 ng·h/mL, the Cmax (Homo sapiens [29]) was 874 ng/mL and the Cmax (Homo sapiens [30]) was 902 ng/mL. It also gave a Drug excretion [31] of 92 µg, a Tmax (Homo sapiens [32]) of 3 h and an AUClast (Homo sapiens [33]) of 4928 ng·h/mL.
